These results are taken from ChEMBL document CHEMBL3808274, “Discovery and characterization of a novel series of N-phenylsulfonyl-1H-pyrrole picolinamides as positive allosteric modulators of the metabotropic glutamate receptor 4 (mGlu4)” (Bioorg Med Chem Lett, 2016).

Series [1] deals with T1, Metabotropic glutamate receptor 4 (Homo sapiens, UniProt Q14833). Put plainly: Positive allosteric modulation of human mGlu4 receptor assessed as increase in glutamate-induced calcium mobilization. It counts as functional. In outline:
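Calcium mobilization assay in cells expressing human mGlu4; potentiation of the glutamate response measured; EC50 values are the average of n = 3.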
In general terms: Calcium assays in cells follow changes in intracellular calcium, usually with a dye or a luminescent sensor.

The target in series [2] is T1, Metabotropic glutamate receptor 4. Put plainly: Positive allosteric modulation of human mGlu4 receptor assessed as increase in glutamate-induced calcium mobilization at 30 uM relative to PHCCC. It counts as functional. In outline: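 Calcium mobilization assay at human mGlu4; response amplitude with 30 µM test compound normalized to the standard PHCCC and expressed as %GluMax.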

The subject of the next series is Plasma. Put plainly: Fraction unbound in rat plasma by equilibrium dialysis method. The class given is ADME, cell-free. In outline: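 Protein binding in rat plasma measured by equilibrium dialysis; fraction unbound (Fu) reported.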
On the technique in general: Equilibrium dialysis compares concentrations on both sides of a semipermeable membrane.

Series [3] is described as follows: Volume of distribution at steady state in rat at 1 mg/kg, iv. It counts as ADME, organism-based. The settings on record: in vivo, read-out: Vdss. In outline: (§1)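 Rat IV dosing at 1 mg/kg; plasma PK parameters (clearance, half-life, MRT, Vss, AUC) derived from plasma concentration-time profile.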
Series [4] can be described thus: AUC in rat at 1 mg/kg, iv. It counts as ADME, organism-based. The settings on record: in vivo. In outline: as §1
Series [5] can be described thus: Half life in rat at 1 mg/kg, iv. The class given is ADME, organism-based. The settings on record: in vivo. In outline: as §1
Series [6] is described as follows: Mean residence time in rat at 1 mg/kg, iv. It counts as ADME, organism-based. The conditions noted are these: in vivo. In outline:
as §1

Series [7] in a line: Plasma clearance in rat at 1 mg/kg, iv. It counts as ADME, organism-based. In outline: as §1
Series [8] in a line: Systemic plasma concentration in rat at 10 mg/kg, po coadministered with panirreversible P450 inhibitor ABT incubated for 1 hr. It counts as ADME, organism-based. In outline: (§2)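 Rats dosed orally at 10 mg/kg, either with vehicle or co-dosed with 1-aminobenzotriazole (ABT), a pan-irreversible cytochrome P450 inhibitor. At 1 h post-dose, systemic plasma, hepatic portal vein plasma and brain were sampled. Drug concentrations were measured in each matrix, and brain:plasma ratios were derived from these levels.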

The nature of series [9]: Drug level in rat brain at 10 mg/kg, po coadministered with panirreversible P450 inhibitor ABT incubated for 1 hr. It counts as ADME, organism-based. The settings on record: read-out: Drug uptake. In outline:
(§3)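 Rats dosed orally at 10 mg/kg, with vehicle or co-dosed with the pan-irreversible P450 inhibitor 1-aminobenzotriazole (ABT); samples taken at 1 h from systemic plasma, hepatic portal vein plasma and brain. Brain:plasma and systemic:HPV ratios are calculated from these concentrations.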

The nature of series [10]: Drug level in rat brain at 10 mg/kg, po incubated for 1 hr. The class given is ADME, organism-based. The conditions noted are these: read-out: Drug uptake. In outline:
as §3

Series [11] in a line: Ratio of drug level in rat brain to plasma at 10 mg/kg, po coadministered with panirreversible P450 inhibitor ABT incubated for 1 hr. The class given is ADME, organism-based. The settings on record: read-out: BPR. In outline:
as §2

Series [12] in a line: Plasma concentration in rat hepatic portal vein at 10 mg/kg, po coadministered with panirreversible P450 inhibitor ABT incubated for 1 hr. It counts as ADME, organism-based. In outline: as §3
Series [13] is described as follows: Ratio of systemic plasma concentration to hepatic portal vein plasma concentration in rat at 10 mg/kg, po. The settings on record: in vivo. The class given is ADME, organism-based. In outline:
as §3

The nature of series [14]: Ratio of drug level in rat brain to plasma at 10 mg/kg, po incubated for 1 hr. The conditions noted are these: read-out: BPR. It counts as ADME, organism-based. In outline:
as §3

Series [15] is described as follows: Plasma concentration in rat hepatic portal vein at 10 mg/kg, po incubated for 1 hr. The class given is ADME, organism-based. In outline:
as §3

A short description of series [16]: Ratio of systemic plasma concentration to hepatic portal vein plasma concentration in rat at 10 mg/kg, po coadministered with panirreversible P450 inhibitor ABT. The settings on record: in vivo. It counts as ADME, organism-based. In outline: as §3
Series [17] is described as follows: Systemic plasma concentration in rat at 10 mg/kg, po incubated for 1 hr. The class given is ADME, organism-based. In outline: as §2

T1 sequence (Q14833 whole entry): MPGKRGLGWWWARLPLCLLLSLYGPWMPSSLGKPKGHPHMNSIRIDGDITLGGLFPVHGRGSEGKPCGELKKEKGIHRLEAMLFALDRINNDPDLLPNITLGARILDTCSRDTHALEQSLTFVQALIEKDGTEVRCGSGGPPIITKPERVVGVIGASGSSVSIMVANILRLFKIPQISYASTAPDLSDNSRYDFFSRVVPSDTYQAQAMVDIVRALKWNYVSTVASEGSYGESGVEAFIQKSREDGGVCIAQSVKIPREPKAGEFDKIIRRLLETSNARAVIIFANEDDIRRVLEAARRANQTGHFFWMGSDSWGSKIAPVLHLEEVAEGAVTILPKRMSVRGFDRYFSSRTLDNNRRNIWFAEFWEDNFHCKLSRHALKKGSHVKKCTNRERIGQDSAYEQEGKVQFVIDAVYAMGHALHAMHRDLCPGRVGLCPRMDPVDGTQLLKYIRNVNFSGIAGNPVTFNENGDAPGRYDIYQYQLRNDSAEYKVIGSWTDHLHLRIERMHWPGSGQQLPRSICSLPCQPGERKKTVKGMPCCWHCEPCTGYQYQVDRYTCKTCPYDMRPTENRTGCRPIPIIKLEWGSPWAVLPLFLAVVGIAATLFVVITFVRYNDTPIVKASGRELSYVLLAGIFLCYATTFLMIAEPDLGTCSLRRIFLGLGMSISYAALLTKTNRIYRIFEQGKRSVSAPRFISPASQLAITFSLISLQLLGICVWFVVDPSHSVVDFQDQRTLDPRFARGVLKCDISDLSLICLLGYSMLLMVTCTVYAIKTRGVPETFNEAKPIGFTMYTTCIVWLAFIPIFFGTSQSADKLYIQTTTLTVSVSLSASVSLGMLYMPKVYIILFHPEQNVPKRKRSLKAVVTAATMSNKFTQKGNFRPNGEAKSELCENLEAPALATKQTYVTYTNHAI

Take `Cc1cccc(S(=O)(=O)n2ccc(NC(=O)c3ccccn3)c2)c1`: the concentration for a half-maximal effect (EC50) (as a rule, the concentration at which the effect is half-maximal) in series [1] was 104 nM. The %max in series [2] amounted to 84.8%. The same compound registered a Fu in the series with Plasma of 0.001.

`O=C(Nc1ccn(S(=O)(=O)c2ccc(Cl)cc2)c1)c1ccccn1`: the half-maximal effective concentration (EC50) in [1] stood at 1240 nM. For the same compound, in series [2], the %max turned out to be 103%. The Fu in the series on Plasma came out at 0.004.

In the case of `O=C(Nc1ccn(S(=O)(=O)c2ccc(Cl)cn2)c1)c1ccccn1`, the 50% effective concentration (EC50) in series [1] was found to be 344 nM. The %max in series [2] is 83%.

For the compound `Cc1nc(NC(=O)c2ccccn2)sc1S(=O)(=O)Cc1ccc(Cl)cc1F`, the EC50 in [1] worked out at 4140 nM. In [2], the %max came to 112%.

Consider `O=C(Nc1ccn(S(=O)(=O)Cc2ccc(Cl)cc2)c1)c1ccccn1`, for which the 50% effective concentration (EC50) in series [1] was determined as 398 nM. Moreover, the %max in series [2] is 140%.

Regarding `O=C(Nc1cnn(S(=O)(=O)c2ccc(C(F)(F)F)cc2)c1)c1ccccn1`, the EC50 in series [1] is 242 nM. Moreover, the %max in series [2] worked out at 35.3%.

On to `O=C(Nc1ccn(S(=O)(=O)Cc2ccc(C(F)(F)F)cc2)c1)c1ccccn1`, for which, in series [1], the concentration giving a half-maximal response (EC50) came out at 188 nM. Also, the %max in series [2] worked out at 88.7%.

As to `Cc1nc(NC(=O)c2ccccn2)sc1S(=O)(=O)Cc1ccccc1Cl`, in series [1], the half-maximal effective concentration (EC50) was determined as 448 nM. Further, the %max in series [2] stood at 94.8%.

On to `Cc1ccc(S(=O)(=O)n2ccc(NC(=O)c3ccccn3)c2)cc1C`, for which the Vd in [3] was determined as 5.5 L/kg. Further, in series [4], the exposure (AUC) (usually the area under the concentration-time curve, a measure of exposure) came to 448 ng·h/mL. Moreover, in [5], the half-life (commonly the time in which the quantity being followed falls by half) stood at 4.2 h. In series [1], the EC50 is 62 nM. For the same compound, the %max in series [2] was found to be 80.3%. The Fu in the series with Plasma is recorded as 0.012. Also, the mean residence time (MRT) (in general, a mean duration of stay, worked out from the concentration-time curve) in series [6] was 2.48 h. Moreover, the clearance (usually a measure of how efficiently the substance is removed, as volume per time) in series [7] is 37.2 mL/min/kg.

In the case of `Cc1cccc(CS(=O)(=O)n2ccc(NC(=O)c3ccccn3)c2)c1`, the EC50 in [1] is 4180 nM. Besides, the %max in [2] was determined as 112%.

`Cc1cc(S(=O)(=O)n2ccc(NC(=O)c3ccccn3)c2)ccc1F`: the EC50 in series [1] is 268 nM. Moreover, the %max in series [2] was determined as 98.9%.

As to `Cc1nc(NC(=O)c2ccccn2)sc1S(=O)(=O)Cc1c(F)cccc1F`, in [1], the EC50 was determined as 295 nM. In series [2], the %max amounted to 99.3%.

Consider `O=C(Nc1ccn(S(=O)(=O)Cc2ccccc2F)c1)c1ccccn1`, for which the EC50 in [1] came to 251 nM. Besides, the %max in series [2] was 117%.

Take `CCc1nc(NC(=O)c2ccccn2)sc1S(=O)(=O)Cc1ccc(Cl)cc1F`: the concentration for a half-maximal effect (EC50) in [1] was 217 nM. For the same compound, the %max in series [2] was 120%.

As for `Cc1ccc(S(=O)(=O)n2cc(NC(=O)c3ccccn3)cn2)cc1C`, the EC50 in series [1] turned out to be 148 nM. Also, in series [2], the %max was 92.9%. In the series on Plasma, the Fu was determined as 0.005.

On to `O=C(Nc1ccn(S(=O)(=O)Cc2ccc(F)cc2Cl)c1)c1ccccn1`, for which the concentration for a half-maximal effect (EC50) in [1] is 84 nM. For the same compound, the %max in [2] stood at 122%.

In the case of `O=C(Nc1ccn(S(=O)(=O)C(F)(F)c2ccccc2F)c1)c1ccccn1`, the EC50 in [1] is over 30000 nM. For the same compound, the %max in series [2] is 33.5%.

`O=C(Nc1ccn(S(=O)(=O)Cc2ccc(F)cc2F)c1)c1ccccn1`: in [1], the concentration giving a half-maximal response (EC50) came to 190 nM. Moreover, in series [2], the %max is 109%.

For `O=C(Nc1ncc(S(=O)(=O)Cc2ccc(Cl)cc2F)s1)c1ccccn1`, the EC50 in series [1] came to 83 nM. Further, the %max in series [2] was determined as 35.1%.

As to `O=C(Nc1ccn(S(=O)(=O)c2ccc(Cl)nc2)c1)c1ccccn1`, the EC50 in series [1] was 440 nM. Further, in series [2], the %max worked out at 72.9%.

Take `Cc1ccc(S(=O)(=O)n2ccc(NC(=O)c3ccccn3)c2)cc1`: in series [1], the EC50 came to 122 nM. For the same compound, the %max in series [2] turned out to be 88.8%. In the series with Plasma, this compound gave a Fu of 0.009.

As to `Cc1nc(NC(=O)c2ccccn2)sc1S(=O)(=O)Cc1ccc(F)cc1F`, the 50% effective concentration (EC50) in series [1] was 547 nM. Further, the %max in series [2] was 93.5%.

`O=C(Nc1ccn(S(=O)(=O)c2ccc(C(F)(F)F)cc2)c1)c1ccccn1`: the EC50 in series [1] was determined as 739 nM. In addition, the %max in [2] was 35.6%.

Consider `O=C(Nc1ccn(S(=O)(=O)c2ccc(F)cc2)c1)c1ccccn1`, for which the 50% effective concentration (EC50) in series [1] was 740 nM. Moreover, the %max in series [2] was 78.8%.

As for `CCc1nc(NC(=O)c2ccccn2)sc1S(=O)(=O)Cc1c(F)cccc1F`, the concentration giving a half-maximal response (EC50) in [1] amounted to 150 nM. Also, in series [2], the %max worked out at 109%.

On to `O=C(Nc1ccn(S(=O)(=O)Cc2cccc(F)c2)c1)c1ccccn1`, for which, in series [1], the EC50 worked out at 572 nM. In addition, the %max in [2] was found to be 98.6%.

`O=C(Nc1ccn(S(=O)(=O)C(F)c2ccccc2F)c1)c1ccccn1` (stereo not drawn): the half-maximal effective concentration (EC50) in series [1] is 1020 nM. Also, the %max in [2] amounted to 71%.

Take `O=C(Nc1ncc(S(=O)(=O)Cc2ccccc2Cl)s1)c1ccccn1`: the concentration for a half-maximal effect (EC50) in [1] is 189 nM. Further, in series [2], the %max was 30.6%.

As to `Cc1cc(S(=O)(=O)n2ccc(NC(=O)c3ccccn3)c2)ccc1Cl`, the concentration at 1 h was 198 ng/mL in [8]; 176 ng/g in [9]; 8.1 ng/g in series [10]; 764 ng/mL in series [12]; 731 ng/mL in series [15]; 7.4 ng/mL in series [17]. The Vd in series [3] worked out at 7.4 L/kg. The compound also returned an AUC in series [4] of 192 ng·h/mL. Also, the Kp at 1 h in series [11] and in series [14] was 1 each time. In series [5], the half-life was 2.78 h. In [1], the 50% effective concentration (EC50) came to 163 nM. The %max in series [2] was 72.2%. The Fu in the series on Plasma is 0.004. For the same compound, the Ratio is under 0.01 in series [13] and 0.26 in series [16]. The mean residence time MRT in [6] was 1.41 h. For the same compound, in series [7], the clearance stood at 86.8 mL/min/kg.

For the compound `O=C(Nc1ccn(S(=O)(=O)Cc2ccccc2Cl)c1)c1ccccn1`, in series [1], the EC50 was found to be 174 nM. Also, the %max in series [2] is 119%.

For `CC(c1ccccc1)S(=O)(=O)n1ccc(NC(=O)c2ccccn2)c1` (stereo not drawn), the half-maximal effective concentration (EC50) in series [1] was determined as 2970 nM. In addition, the %max in series [2] was 59.6%.
